This is an account of results in ChEMBL document CHEMBL1124829, “Methylating agents as trypanocides” (1990).

Common to all, as to type: functional
Assay [1] concerns Mus musculus. In words: Mean life extension in mice bearing Trypanosoma rhodesiense, after ip administration at 0.4 mmol/kg dose.
In assay [2] the test system is Mus musculus. Nature of the assay: (§1) Mean life extension in mice bearing Trypanosoma rhodesiense, after ip administration at a dose of 0.2 mmol/kg. Details: unit: days. In outline: (§2)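 Female CD-1 mice, 6-8 weeks old, 25-35 g, infected ip with about 10^6 freshly isolated trypanosomes in PBSG. At day 3 post-infection they got a single ip dose, dissolved in 50 µL DMSO or in 0.5 mL PBSG adjusted to pH 7.4. Activity is the days of survival beyond vehicle-only controls, as the mean of 4 mice to the nearest day. Parasitemia was monitored to exclude toxic deaths.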

Assay [3] deals with Mus musculus. The description is as §1. The method, boiled down:
as §2

Assay [4] has as its system Mus musculus. In words: Mean life extension was determined in mice bearing Trypanosoma brucei (M110) after administration of 0.2 mmol/kg per dose. The method, boiled down:
(§3)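 Female CD-1 mice, 6-8 weeks old, were infected ip with about 10^6 cells in PBSG. When parasitemia reached about 10^8 cells/mL they got a single 0.2 mmol/kg dose in DMSO. The result is days survived beyond DMSO-only controls, as the mean of 4 animals to the nearest day with SE. Survival of 30 days or more was counted as cure.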

In assay [5] the test system is Mus musculus. In words: Mean life extension was determined in mice bearing Trypanosoma brucei gambiense (TxTAT 1.0), after administration of 0.2 mmol/kg per dose. In outline:
as §3

Assay [6] concerns Mus musculus. In words: Mean life extension was determined in mice bearing Trypanosoma brucei rhodesiense (YTAT 1.1) after administration of 0.2 mmol/kg per dose. The method, boiled down:
as §3

The test system of assay [7] is Mus musculus. Nature of the assay: Mean life extension was determined in mice bearing Trypanosoma equiperdum (1559), after administration of 0.2 mmol/kg per dose. The method, boiled down: as §3
Assay [8] deals with Mus musculus. In words: Mean life extension was determined in mice bearing Trypanosoma evansi (SAK), after administration of 0.2 mmol/kg per dose. The method, boiled down: as §3
For assay [9], the system named is Mus musculus. Nature of the assay: Mean life extension was determined in mice bearing Trypanosoma evansi (SN) after administration of 0.2 mmol/kg per dose. The method, boiled down:
as §3

Assay [10] has as its system Mus musculus. Nature of the assay: Mean life extension in mice bearing Trypanosoma rhodesiense, after ip administration at 0.9 mmol/kg dose. The method, boiled down: as §2
For assay [11], the system named is Mus musculus. In words: Mean life extension in mice bearing Trypanosoma rhodesiense, after ip administration at a dose of 0.5 mmol/kg.
The test system of assay [12] is Mus musculus. In words: Mean life extension in mice bearing Trypanosoma rhodesiense, after ip administration at 0.5 mmol/kg dose. In outline: as §2

Take `CN(N=O)C(N)=O` [N-METHYL-N-NITROSUREA]: the Mean life extension with Mus musculus [1] is on record as over 30; with Mus musculus [2], 8.

In the assay on Mus musculus [3], `CN(N=O)C(=O)N[C@@H](C=O)[C@@H](O)[C@H](O)[C@H](O)CO` [STREPTOZOCIN] showed a Mean life extension of 4.

`CN(NS(C)(=O)=O)S(C)(=O)=O`: the Mean life extension in the assay on Mus musculus [4] was 11; with Mus musculus [5] it was 13; in the assay with Mus musculus [6] it was 12; with Mus musculus [7] it was 12; with Mus musculus [8], over 30; in the assay with Mus musculus [9], 12. Moreover, the Mean life extension with Mus musculus [2] turned out to be 12.

With `CN(NS(=O)(=O)c1ccccc1)S(=O)(=O)c1ccccc1`, the Mean life extension with Mus musculus [2] is recorded as 5.

In the assay with Mus musculus [2], `COS(=O)(=O)OC` [SULFURIC ACID DIMETHYL ESTER] gave a Mean life extension of 3.

As to `CNNCc1ccc(C(=O)NC(C)C)cc1` [PROCARBAZINE], the results for the Mean life extension in the assay on Mus musculus [10] and with Mus musculus [2] were over 30 and 5, respectively.

Take `CCNNCC.Cl.Cl`: the Mean life extension in the assay with Mus musculus [2] amounted to 0.

The compound `CNN.Cl.Cl` gave a Mean life extension in the assay with Mus musculus [11] of 1.

Consider `CN(C)/N=N/c1[nH]cnc1C(N)=O` [DACARBAZINE], for which the Mean life extension was over 30 in the assay with Mus musculus [12] and 6 in the assay with Mus musculus [2].

In the assay on Mus musculus [2], `COc1ccc(S(=O)(=O)NN(C)S(C)(=O)=O)cc1` came in with a Mean life extension of 4.

Turning to `CN(NC(=O)c1ccccc1)C(=O)c1ccccc1`, the Mean life extension in the assay on Mus musculus [2] was 0.

Turning to `Cl.Cl.NN` [HYDRAZINE DIHYDROCHLORIDE], in the assay with Mus musculus [11], the Mean life extension is given as 0.

For the compound `CNNC.Cl.Cl`, the Mean life extension with Mus musculus [2] turned out to be 4.

For `O=S(=O)(NNS(=O)(=O)c1ccccc1)c1ccccc1`, the Mean life extension with Mus musculus [2] came to 0.

As to `CCOS(=O)(=O)OCC` [SULFURIC ACID DIETHYL ESTER], the Mean life extension in the assay with Mus musculus [2] is on record as 0.

In the assay on Mus musculus [2], `COS(C)(=O)=O` [METHANESULFONIC ACID METHYL ESTER] gave a Mean life extension of 1.
